The text below walks through data of publication PMC8302237 (CPT: Pharmacometrics & Systems Pharmacology, 2021).

Series [1] is classed as in vivo, human. Particulars: for dose proportionality of PK: p.o. tablet dosing. Put shortly:
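Plasma parent, M5 and M6 concentration-time data came from clinical studies. In healthy volunteers, dosing was i.v., 150–600 mg single-dose tablet p.o., or 300–750 mg multiple-dose tablet. In HCV patients, dosing was 50–300 mg single-dose or 50–400 mg multiple-dose capsule, or 300–450 mg multiple-dose tablet; 450 mg once daily gave Day 7 profiles with washout. Itraconazole DDI: healthy volunteers; HCV patients received 300 mg multiple-dose tablet plus 200 mg multiple-dose itraconazole.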

Series [2] can be described thus: Minimal PBPK model. The format is in vivo, human.

For `C[C@@]1(Cl)[C@H](O)[C@@H](CO)O[C@H]1n1ccc(=O)[nH]c1=O` [M6], the “effect of itraconazole coadministration on early metabolite profile” value in series [1] (itraconazole DDI, plasma) was “first M6 peak was almost absent”. In addition, in series [1], the “dose proportionality of PK” value was “not dose proportional”.
For the compound `CC(C)OC(=O)[C@@H](C)N[P@@](=O)(OC[C@H]1O[C@@H](n2ccc(=O)[nH]c2=O)[C@](C)(Cl)[C@@H]1O)Oc1ccccc1` [uprifosbuvir], in series [1] (itraconazole DDI study, plasma), the “effect of itraconazole coadministration on uprifosbuvir exposure” value is recorded as “large increase in uprifosbuvir exposure” and the “effect of itraconazole coadministration on uprifosbuvir tmax” value is “delayed time to reach maximum uprifosbuvir plasma concentration”. Moreover, the “dose proportionality of PK” value in series [1] is listed as “dose proportional”. In series [2] (gut), the “share of unabsorbed uprifosbuvir dose metabolized into M5” value worked out at 11%, the “share of unabsorbed uprifosbuvir dose metabolized into M6” value was 52% and the “share of unabsorbed uprifosbuvir dose metabolized into pseudo-M4” value came out at 37%. Besides, in series [2] (p.o., based on the model), the “unabsorbed fraction of uprifosbuvir dose (metabolized in gut)” value is 86% and the “uprifosbuvir dose estimated to reach the liver unchanged” value was “about 14%”.
